Data set [1] relates to TJ proteins ZO-1, claudin-1, F-actin. Put plainly: Immunofluorescence of TJ proteins in RNECs. In kind it is cell-based, rat. The following applies: 3 h; puerarin 50, peoniflorin 20, menthol 25 μg/mL. The method in brief: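 Monolayers grown on PET Transwell membranes (5×10^5 cells/cm2) were exposed to compound media for 3 h at 37°C. They were fixed in cold 4% paraformaldehyde for 30 min and blocked 1 h in goat serum. Anti-ZO-1 or anti-claudin-1 (1:100) was applied overnight at 4°C, then TRITC/FITC secondaries; F-actin was stained with phalloidin (1:150, 30 min, RT), with DAPI counterstain. Fluorescence/confocal imaging used identical settings; AOD = IntDen/Area, expressed as percentage.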

For another data set, the system named is Calu-3 cells. Particulars: Calu-3 monolayer, cited from earlier work.
In the next data set the test system is P-gp. The data set is described as follows: Rho 123 efflux/accumulation by flow cytometry. It counts as cell-based, rat. The following applies: puerarin 50, peoniflorin 20, menthol 25 μg/mL. Background: Flow cytometry measures light scatter and fluorescence of single cells or particles in a stream.
The conditions of data set [2]: rats, cited from earlier work.
Data set [3] in a line: Bidirectional transport of puerarin across RNEC monolayers. The following applies: Sprague Dawley, rat. In kind it is in vitro ADME. In outline:
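RNECs from a male Sprague Dawley rat nasal epithelium, passage 2–3, were seeded at 5×10^5 cells/cm2 on collagen-coated 0.4-μm PET Transwell membranes and grown 3 days at air interface until TEER >500 Ω·cm2. Monolayers were HBSS-washed and equilibrated 30 min at 37°C. Drug was dosed apical or basolateral with shaking at 37°C, receiver sampled 30–180 min, and quantified by C18 HPLC-UV at 250 nm. Papp = regression dQ/dt over donor C and area; ER calculated from both directions.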

In the case of `CC1CCC(C(C)C)C(O)C1` (centres unmarked) [menthol], in data set [1], the “immunostaining / AOD of ZO-1, claudin-1 and F-actin versus control” value is on record as “weaker than that of the control group”. Moreover, in the data set with Calu-3 cells, the “effect of coadministration on Papp of puerarin” value was “significantly (P<0.05) improved”. The “effect on P-gp function (Rho 123 retention)” value (“effect on P-gp function” below) with P-gp is recorded as “inhibited the function of P-gp”.

With `C[C@@]12C[C@@]3(O)O[C@@H](O1)[C@]1(COC(=O)c4ccccc4)[C@H]3C[C@@]12O[C@@H]1O[C@H](CO)[C@@H](O)[C@H](O)[C@H]1O` [peoniflorin], the “effect of coadministration on Papp of puerarin” value in the data set with Calu-3 cells is given as “remained unaltered”. For the same compound, in the data set with P-gp, the “effect on P-gp function” value was “inhibited the function of P-gp”.

In the case of `O=c1c(-c2ccc(O)cc2)coc2c([C@@H]3O[C@H](CO)[C@@H](O)[C@H](O)[C@H]3O)c(O)ccc12` [puerarin, Puerarin], in data set [2] (intranasal versus injection and oral), the “ability of puerarin to target the brain via intranasal administration” value was “higher than that with injection and oral administration”. The “bioavailability of puerarin following intranasal administration” value in data set [2] (intranasal versus oral, plasma and brain by HPLC) was “significantly higher than that of oral administration”. Besides, the “Papp of puerarin bidirectional transport” value with Calu-3 cells (both directions) is less than 1.5 ×10⁻⁶ cm/s. Moreover, the “efflux ratio (ER)” value with Calu-3 cells is reported as less than 1.5. The “effect on P-gp function” value in the data set on P-gp is reported as “inhibited the function of P-gp”. Further, in data set [3], the Papp A→B at 180 min is 1.27 to 1.31 ×10⁻⁶ cm/s, the Papp B→A at 180 min fell in the range of 1.35 to 1.41 ×10⁻⁶ cm/s, the Papp at 180 min is less than 1.5 ×10⁻⁶ cm/s and the efflux ratio at 180 min was less than 2.

One may read the Papp A→B as how fast a substance crosses the layer from the apical side. The low end stands for slow passage, the high end for fast passage. For orientation: Papp B→A means the apparent permeability from the basolateral to the apical side of a cell layer. As usually defined, the Papp is the rate of passage across a membrane or cell layer, normalised by area and donor concentration. Lower therefore signals poor permeation. A word on the efflux ratio: it is a quotient of directional permeabilities that is used to spot active efflux.

The record behind these values is publication PMC5590686 (Drug Design, Development and Therapy, 2017).
